Measurements reported in PMC2196149 (The Journal of Experimental Medicine, 1997).
Primed or numbered codes have the meaning given here. No end group written: not given here. *: point of attachment. IASA″ = iodo-4-azidosalicylic acid, on the N-terminus in place of PbCS S-252; Benzoyl(4-N3) = [N-]=[N+]=Nc1ccc(C(=O)*)cc1; IASA = iodo-4-azidosalicylic acid

Legend:
TCR on CTL S4 = assay: TCR-ligand dissociation, clone S4; format: binding, mice; conditions: preliminary, unpublished results
[1] = system: seven IASA-YIPSAEK(ABA)I-specific CTL clones; assay: 51Cr release cytolytic assay, P815 targets, seven CTL clones; format: cell-based, mice; conditions: clones S1, S4, S14, S15, S17, S18, T1; 51Cr-labeled P815 targets; wt = 1 (Fig. 3 A)
[2] = system: S15 CTL / A20 Fas^− cells; assay: 51Cr release cytolytic assay, A20 Fas^− targets, clone S15; format: cell-based, mice; conditions: 51Cr-labeled A20 Fas^− cells, E/T 3:1, 8 h; representative experiment (Fig. 4 B)
Outline: (§1)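 Murine H-2Kd-restricted CTL clone specific for a photoreactive derivative of a Plasmodium berghei circumsporozoite 252–260 peptide. Targets are 51Cr-labeled A20 B lymphoma cells or their Fas-lacking variant, 2 × 10^3/well, in threefold dilutions of peptide derivative in DMEM + 5% FCS + 10 mM Hepes. CTL (6 × 10^3/well) added after 15 min; 8 h at 37°C. Supernatant 51Cr counted. Specific lysis = 100 × (experimental − spontaneous)/(total − spontaneous).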

S15 CTL / A20 cells = assay: 51Cr release cytolytic assay, A20 targets, clone S15; format: cell-based, mice; conditions: 51Cr-labeled A20 cells, E/T 3:1, 8 h; representative experiment (Fig. 4 A)
Outline: as §1

S15 CTL = assay: 51Cr release cytolytic assay, P815 targets, clone S15; format: cell-based, mice; conditions: 51Cr-labeled P815 targets; partial recognition
Outline: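 Cloned CTL are tested on 51Cr-labeled P815 mastocytoma targets (DMEM, 5% FCS, 10 mM Hepes), 2 × 10^3/well, with threefold dilutions of peptide derivative. CTL (6 × 10^3/well) added after 15 min; 4 h at 37°C. Supernatant 51Cr measured. Specific lysis = 100 × (experimental − spontaneous)/(total − spontaneous release).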

TCR on CTL T1 = assay: TCR-ligand dissociation, clone T1; format: binding, mice; conditions: preliminary, unpublished results
S14 CTL = assay: inhibition of recognition of photocross-linked IASA-YIPSAEK; format: cell-based, mice; conditions: P815 cells photocross-linked with suboptimal IASA-YIPSAEK(ABA)I (Fig. 5 B)
TCR on CTL S17 = assay: TCR-ligand dissociation, clone S17; format: binding, mice; conditions: preliminary, unpublished results

## E258A ({IASA}-YIPSAAK(Benzoyl(4-N3))I)
TCR on CTL S4
  dissociation of ligand from TCR compared with wild-type ligand: considerably slower

## I254A ({IASA}-YAPSAEK(Benzoyl(4-N3))I)
[1]
  normalized relative antigenic activities over seven CTL clones: 0.1 to 6

## IASA-YIPSAEK(ASA)I [K259(ASA)]
[1]
  normalized relative antigenic activities over seven CTL clones: efficiently recognized by all clones, except by clone S15
[2]
  concentration for half-maximal lysis of A20 Fas^− cells by S15 CTL: not detectably lysed
S15 CTL / A20 cells
  specific lysis at half-maximum, A20 cells, S15 CTL: 13%
S15 CTL
  plateau of specific lysis, S15 CTL: ≤ 30%

## IASA-YIPSAEK(IASA)I
S15 CTL
  plateau of specific lysis, S15 CTL: even lower plateau of lysis

## P255A ({IASA}-YIASAEK(Benzoyl(4-N3))I; not fully specified)
[1]
  normalized relative antigenic activities over seven CTL clones: 0.1 to 6
TCR on CTL T1
  dissociation of ligand from TCR compared with wild-type ligand: faster

## P255L ({IASA}-YILSAEK(Benzoyl(4-N3))I; not fully specified)
S14 CTL
  concentration required for maximal inhibition relative to K259(BA), S14 CTL: ~10 fold

## P255S ({IASA}-YISSAEK(Benzoyl(4-N3))I; not fully specified)
TCR on CTL S17
  dissociation of ligand from TCR compared with wild-type ligand: considerably slower

## S256A ({IASA″}-YIPAAEK(Benzoyl(4-N3))I)
[1]
  normalized relative antigenic activities over seven CTL clones: 0.1 to 6
TCR on CTL S17
  dissociation of ligand from TCR compared with wild-type ligand: faster
